Published values from different studies.
Cell line: MCF-10A
Observed: cell growth or viability

| Compound | method | time | IC50 [µM] |
| --- | --- | --- | --- |
| CN(C)C(=S)[N-]N=C(c1ccccn1)c1ccccn1.[O]=[V+]=[O] | MTT | 48 h | 19.2 |
| CC(C)Cc1ccc([C@H](C)C(=O)O)cc1 | SRB | 72 h | 435 |
| Cc1ccc(S(=O)(=O)n2cc(/C=N/NC(=O)c3ccc(C)c(F)c3)c3ccccc32)cc1 | MTT | 48 h | > 50 |
| CC(=O)O[C@H]1C(=O)[C@@]2(C)[C@H]([C@H](OC(=O)c3ccccc3)[C@]3(O)C[C@H](OC(=O)[C@H](O)[C@@H](NC(=O)c4ccccc4)c4ccccc4)C(C)=C1C3(C)C)[C@]1(OC(C)=O)CO[C@@H]1C[C@@H]2O | MTT | 48 h | > 100 |
| Cc1ccc(S(=O)(=O)n2cc(/C=N/NC(=O)c3cccc4ccccc34)c3ccccc32)cc1 | MTT | 48 h | > 50 |
| CCOC(=O)c1c(C)nc2ccc(-c3ccc(F)c(F)c3)cc2c1O | MTT | 48 h | > 100 |
| CO[C@H]1[C@H](O[C@H]([C@H]2O[C@@H](n3ccc(=O)[nH]c3=O)[C@H](O)[C@@H]2O)[C@H](NCCCNC(=O)[C@@H](NC(=O)[C@@H](NC(=O)N[C@H](C(=O)O)C(C)C)[C@@H]2CCN=C(N)N2)[C@@H](OC(=O)CCCCCCCCCCCCN(O)C(=N)N)C(C)C)C(=O)O)O[C@H](CN)[C@H]1O | WST-1 | – | > 35 |
| CCOC(=O)c1c(C)nc2ccc(-c3ccc(F)cc3)cc2c1O | MTT | 48 h | > 100 |
| COc1ccc(C(=O)N/N=C/c2cn(S(=O)(=O)c3ccc(C)cc3)c3ccccc23)cc1 | MTT | 48 h | > 50 |
| CCOC(=O)c1c(C)nc2ccc(-c3ccc(OCc4ccccc4)c(F)c3)cc2c1O | MTT | 48 h | > 100 |
| CO[C@H]1[C@H](O[C@H]([C@H]2O[C@@H](n3ccc(=O)[nH]c3=O)[C@H](O)[C@@H]2O)[C@H](NCCCNC(=O)[C@@H](NC(=O)[C@@H](NC(=O)N[C@H](C(=O)O)C(C)C)[C@@H]2CCN=C(N)N2)[C@@H](O)C(C)C)C(=O)O)O[C@H](CN)[C@H]1O | WST-1 | – | > 35 |
